Test results taken from ChEMBL document CHEMBL1140710, “Structure-activity relationships of cyclic lactam analogues of alpha-melanocyte-stimulating hormone (alpha-MSH) targeting the human melanocortin-3 receptor” (J Med Chem, 2008).

Experiments:
[1] = biological target: T1, Melanocortin receptor 4 (Homo sapiens, UniProt P32245); experiment: Agonist activity at human MC4 receptor expressed in HEK293 cells assessed as intracellular cAMP accumulation at 10 uM; type: functional, cell-based
In short: (§1)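 Stably transfected HEK293 cells seeded 48 h before assay at 50000 cells/well. Cells preincubated 1 min at 37 °C in Earle's balanced salt solution with 0.5 mM IBMX, then exposed to 10 μM peptide for 3 min at 37 °C. Cells boiled 7 min, cAMP measured by [3H]cAMP/PKA competition with a standard curve. Result expressed as percent of cAMP produced by 10 μM MT-II.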

[2] = biological target: T2, Melanocortin receptor 5 (Homo sapiens, UniProt P33032); experiment: Agonist activity at human MC5 receptor expressed in HEK293 cells assessed as intracellular cAMP accumulation at 10 uM; type: functional, cell-based; in short: as §1
[3] = biological target: T3, Melanocortin receptor 3 (Homo sapiens, UniProt P41968); experiment: Agonist activity at human MC3 receptor expressed in HEK293 cells assessed as intracellular cAMP accumulation at 10 uM relative to MT2; type: functional, cell-based; in short: as §1
[4] = biological target: T1, Melanocortin receptor 4; experiment: Agonist activity at human MC4 receptor expressed in HEK293 cells assessed as intracellular cAMP accumulation at 10 uM relative to MT2; type: functional, cell-based; in short: as §1
[5] = biological target: T4, Melanocyte-stimulating hormone receptor (Homo sapiens, UniProt Q01726); experiment: Agonist activity at human MC1 receptor expressed in HEK293 cells assessed as intracellular cAMP accumulation at 10 uM relative to MT2; type: functional, cell-based; in short: as §1
Target sequence in this assay (Q01726 whole entry, looked up): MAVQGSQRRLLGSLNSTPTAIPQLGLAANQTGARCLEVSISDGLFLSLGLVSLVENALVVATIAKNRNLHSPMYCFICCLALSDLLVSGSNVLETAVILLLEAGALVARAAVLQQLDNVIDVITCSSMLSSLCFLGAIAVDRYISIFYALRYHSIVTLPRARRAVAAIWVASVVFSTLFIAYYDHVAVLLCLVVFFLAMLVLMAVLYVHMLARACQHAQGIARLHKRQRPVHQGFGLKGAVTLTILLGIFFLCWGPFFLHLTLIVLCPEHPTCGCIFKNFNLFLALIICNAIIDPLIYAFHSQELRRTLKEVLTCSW

[6] = biological target: T3, Melanocortin receptor 3; experiment: Agonist activity at human MC3 receptor expressed in HEK293 cells assessed as intracellular cAMP accumulation at 10 uM; type: functional, cell-based; in short: as §1
[7] = biological target: T2, Melanocortin receptor 5; experiment: Agonist activity at human MC5 receptor expressed in HEK293 cells assessed as intracellular cAMP accumulation at 10 uM relative to MT2; type: functional, cell-based; in short: as §1
[8] = biological target: T3, Melanocortin receptor 3; experiment: biochemical; type: cell-based, HEK293
[9] = biological target: T2, Melanocortin receptor 5; experiment: Displacement of [125I][Nle4,D-Phe7]alpha-MSH from human MC5 receptor expressed in HEK293 cells; type: cell-based
In short: (§2)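 Whole stably transfected HEK293 cells seeded 48 h before assay at 50000 cells/well. Binding buffer: MEM, 25 mM HEPES pH 7.4, 0.2% BSA, 1 mM 1,10-phenanthroline, leupeptin, bacitracin. Cells washed, lysed with NaOH/Triton X-100, gamma-counted. IC50 is mean of two triplicate experiments.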

[10] = biological target: T4, Melanocyte-stimulating hormone receptor; experiment: Displacement of [125I][Nle4,D-Phe7]alpha-MSH from human MC1 receptor expressed in HEK293 cells; type: cell-based; in short: as §2
Target sequence in this assay (Q01726 whole entry): as the sequence (Q01726 whole entry, looked up) above

[11] = biological target: T2, Melanocortin receptor 5; experiment: Agonist activity at human MC5 receptor expressed in HEK293 cells assessed as intracellular cAMP accumulation; type: functional, cell-based
In short: (§3)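 HEK293 cells stably transfected with the receptor, seeded 48 h ahead at 50000 cells/well. Preincubated 1 min at 37 °C in Earle's balanced salt solution with 0.5 mM IBMX, then exposed to peptide for 3 min at 37 °C. cAMP measured by [3H]cAMP/PKA competition against a standard curve.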

[12] = biological target: T1, Melanocortin receptor 4; experiment: biochemical; type: cell-based, HEK293
[13] = biological target: T4, Melanocyte-stimulating hormone receptor; experiment: Agonist activity at human MC1 receptor expressed in HEK293 cells assessed as intracellular cAMP accumulation; type: functional, cell-based
In short: (§4)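 Stably transfected HEK293 cells seeded 48 h before assay at 50000 cells/well. Cells preincubated 1 min at 37 °C in Earle's balanced salt solution with 0.5 mM IBMX, then exposed to varying peptide concentrations for 3 min at 37 °C. Cells boiled 7 min, cAMP quantified by [3H]cAMP/PKA competition against a standard curve.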
Target sequence in this assay (Q01726 whole entry): as the sequence (Q01726 whole entry, looked up) above

[14] = biological target: T3, Melanocortin receptor 3; experiment: Agonist activity at human MC3 receptor expressed in HEK293 cells assessed as intracellular cAMP accumulation; type: functional, cell-based; in short: as §4
[15] = biological target: T4, Melanocyte-stimulating hormone receptor; experiment: Agonist activity at human MC1 receptor expressed in HEK293 cells assessed as intracellular cAMP accumulation at 10 uM; type: functional, cell-based; in short: as §1
Target sequence in this assay (Q01726 whole entry, looked up): as above

[16] = biological target: T1, Melanocortin receptor 4; experiment: Agonist activity at human MC4 receptor expressed in HEK293 cells assessed as intracellular cAMP accumulation; type: functional, cell-based; in short: as §3
[17] = biological target: T3, Melanocortin receptor 3; experiment: Antagonist activity at human MC3 receptor expressed in HEK293 cells assessed as inhibition of MT2 induced intracellular cAMP accumulation; type: functional, cell-based; settings: for Kb: read-out: pA2 (converted)
[18] = biological target: T2, Melanocortin receptor 5; experiment: Antagonist activity at human MC5 receptor expressed in HEK293 cells assessed as inhibition of MT2 induced intracellular cAMP accumulation; type: functional, cell-based; settings: read-out: pA2 (converted)

T1 sequence (P32245 whole entry): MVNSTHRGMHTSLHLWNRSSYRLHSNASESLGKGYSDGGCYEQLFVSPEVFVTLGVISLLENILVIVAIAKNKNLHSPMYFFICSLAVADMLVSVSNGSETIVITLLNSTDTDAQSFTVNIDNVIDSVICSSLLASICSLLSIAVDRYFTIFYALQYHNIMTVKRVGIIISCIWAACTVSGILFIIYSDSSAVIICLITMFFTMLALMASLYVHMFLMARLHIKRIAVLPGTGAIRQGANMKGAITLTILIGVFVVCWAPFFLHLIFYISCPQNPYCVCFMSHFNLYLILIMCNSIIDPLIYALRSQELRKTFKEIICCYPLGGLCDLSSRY
T3 sequence (P41968 whole entry): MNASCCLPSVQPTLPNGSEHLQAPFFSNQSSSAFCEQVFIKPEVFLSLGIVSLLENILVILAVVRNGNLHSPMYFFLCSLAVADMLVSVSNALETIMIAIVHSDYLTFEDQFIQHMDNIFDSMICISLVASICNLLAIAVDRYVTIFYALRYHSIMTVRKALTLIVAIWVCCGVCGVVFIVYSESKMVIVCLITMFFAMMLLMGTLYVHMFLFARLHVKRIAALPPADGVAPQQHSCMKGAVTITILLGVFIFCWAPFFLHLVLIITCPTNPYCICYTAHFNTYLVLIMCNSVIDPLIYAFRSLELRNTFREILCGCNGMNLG
T2 sequence (P33032 whole entry): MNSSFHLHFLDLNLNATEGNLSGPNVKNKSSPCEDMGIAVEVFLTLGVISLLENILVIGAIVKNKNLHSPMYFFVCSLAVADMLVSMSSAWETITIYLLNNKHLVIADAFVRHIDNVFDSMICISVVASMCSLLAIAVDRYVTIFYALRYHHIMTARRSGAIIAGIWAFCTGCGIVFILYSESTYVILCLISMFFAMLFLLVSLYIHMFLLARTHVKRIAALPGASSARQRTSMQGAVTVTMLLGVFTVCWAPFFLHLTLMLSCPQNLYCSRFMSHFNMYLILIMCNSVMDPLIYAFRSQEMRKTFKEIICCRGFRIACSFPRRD

Row | Compound | Activity [1] | Activity [2] | Activity [3] | Activity [4] | Activity [5] | Activity [6] | Activity [7] | IC50 [8] | IC50 [9] | IC50 [10] | EC50 [11] | IC50 [12] | EC50 [13] | EC50 [14] | Activity [15] | EC50 [16] | Kb [17] | Ki ([8]; hek293) | pA2 ([17]; hek293) | Kb [18]
1 | N=C(N)NCCC[C@@H]1NC(=O)[C@@H](Cc2ccc3ccccc3c2)NC(=O)c2nccnc2C(=O)NCCCC[C@@H](C(N)=O)NC(=O)[C@H](Cc2c[nH]c3ccccc23)NC1=O | 0% | 0% | 0% | 0% | 55% | 0% | 0% |  |  |  |  |  |  |  |  |  |  |  |  | 
2 | CCCC[C@@H]1NC(=O)CCC(=O)NCCCC[C@@H](C(N)=O)NC(=O)[C@H](Cc2c[nH]c3ccccc23)NC(=O)[C@H](CCCN=C(N)N)NC(=O)[C@@H](Cc2ccccc2)NC1=O |  |  |  |  |  |  |  | 84 nM | 520 nM | > 10000 nM | > 1000 nM | 930 nM |  |  |  |  |  |  |  | 
3 | N=C(N)NCCC[C@@H]1NC(=O)[C@@H](Cc2ccccc2)NC(=O)c2nccnc2C(=O)NCCCC[C@@H](C(N)=O)NC(=O)[C@H](Cc2c[nH]c3ccccc23)NC1=O | 0% | 0% | 70% | 0% | 60% |  | 0% | 1100 nM | > 10000 nM | 412 nM |  | > 10000 nM | > 10000 nM | 27 nM |  |  |  |  |  | 
4 | NC(=O)[C@@H]1CCCCNC(=O)c2nccnc2C(=O)N[C@H](Cc2ccc3ccccc3c2)C(=O)N[C@@H](CCCN=C(N)N)C(=O)N[C@@H](Cc2c[nH]c3ccccc23)C(=O)N1 |  |  |  |  |  |  |  | 23 nM | 230 nM | 707 nM |  | > 1000 nM | > 3000 nM |  |  |  |  |  |  | 
5 | N=C(N)NCCC[C@@H]1NC(=O)[C@@H](Cc2ccc3ccccc3c2)NC(=O)[C@@H]2CCCN2C(=O)c2ccccc2C(=O)NCCCC[C@@H](C(N)=O)NC(=O)[C@H](Cc2c[nH]c3ccccc23)NC1=O | 0% | 0% | 0% | 0% | 80% | 0% | 0% | 32 nM | 210 nM | 410 nM |  | 430 nM | > 5000 nM |  |  |  |  |  |  | 
6 | N=C(N)NCCC[C@@H]1NC(=O)[C@@H](Cc2ccc3ccccc3c2)NC(=O)[C@@H]2CCCN2C(=O)/C=C\C(=O)NCCCC[C@@H](C(N)=O)NC(=O)[C@H](Cc2c[nH]c3ccccc23)NC1=O | 0% | 0% | 0% | 0% | 0% | 0% | 0% | 20 nM | 120 nM | > 10000 nM |  | 520 nM |  |  | 0% |  |  |  |  | 
7 | NC(=O)[C@@H]1CCCCNC(=O)CCCC(=O)N2CCC[C@H]2C(=O)N[C@H](Cc2ccccc2)C(=O)N[C@@H](CCCN=C(N)N)C(=O)N[C@@H](Cc2c[nH]c3ccccc23)C(=O)N1 |  |  |  |  |  |  |  | 385 nM | 870 nM | > 10000 nM | 570 nM | > 1000 nM |  | 29 nM |  | > 2000 nM |  |  |  | 
8 | N=C(N)NCCC[C@@H]1NC(=O)[C@@H](Cc2ccccc2)NC(=O)[C@@H]2CCCN2C(=O)c2ccccc2C(=O)NCCCC[C@@H](C(N)=O)NC(=O)[C@H](Cc2c[nH]c3ccccc23)NC1=O | 0% | 0% | 100% | 0% | 0% |  | 0% | > 1000 nM | > 1000 nM | > 10000 nM |  | 777 nM |  | 95 nM | 0% |  |  |  |  | 
9 | N=C(N)NCCC[C@@H]1NC(=O)[C@@H](Cc2ccccc2)NC(=O)c2cccc(n2)C(=O)NCCCC[C@@H](C(N)=O)NC(=O)[C@H](Cc2c[nH]c3ccccc23)NC1=O | 0% | 0% | 0% | 0% | 15% | 0% | 0% | > 10000 nM | > 10000 nM | > 10000 nM |  | > 10000 nM | > 1000 nM |  |  |  |  |  |  | 
10 | NC(=O)[C@@H]1CCCCNC(=O)c2cccc(n2)C(=O)N[C@H](Cc2ccc3ccccc3c2)C(=O)N[C@@H](CCCN=C(N)N)C(=O)N[C@@H](Cc2c[nH]c3ccccc23)C(=O)N1 |  |  |  |  |  |  |  | > 1000 nM | > 10000 nM | > 10000 nM |  | > 1000 nM |  |  |  |  |  |  |  | 
11 | N=C(N)NCCC[C@@H]1NC(=O)[C@@H](Cc2ccc3ccccc3c2)NC(=O)c2cccc(n2)C(=O)NCCCC[C@@H](C(N)=O)NC(=O)[C@H](Cc2c[nH]c3ccccc23)NC1=O | 0% | 0% | 0% | 0% | 0% | 0% | 0% |  |  |  |  |  |  |  | 0% |  |  |  |  | 
12 | N=C(N)NCCC[C@@H]1NC(=O)[C@@H](Cc2ccccc2)NC(=O)[C@@H]2CCCN2C(=O)/C=C\C(=O)NCCCC[C@@H](C(N)=O)NC(=O)[C@H](Cc2c[nH]c3ccccc23)NC1=O | 0% | 0% | 80% | 0% | 0% |  | 0% | > 1000 nM | 790 nM | > 10000 nM |  | 160 nM |  | 100 nM | 0% |  |  |  |  | 
13 | NC(=O)[C@@H]1CCCCNC(=O)CCCC(=O)N2CCC[C@H]2C(=O)N[C@H](Cc2ccc3ccccc3c2)C(=O)N[C@@H](CCCN=C(N)N)C(=O)N[C@@H](Cc2c[nH]c3ccccc23)C(=O)N1 |  |  |  |  |  |  |  | 11 nM | 27 nM | > 10000 nM | 23 nM | 330 nM |  |  |  |  | 0.158 nM |  |  | 
14 | NC(=O)[C@@H]1CCCCNC(=O)CC[C@H](N)C(=O)N[C@@H](Cc2cnc[nH]2)C(=O)N[C@H](Cc2ccc3ccccc3c2)C(=O)N[C@@H](CCCN=C(N)N)C(=O)N[C@@H](Cc2c[nH]c3ccccc23)C(=O)N1 |  |  |  |  |  |  |  |  |  |  |  |  |  |  |  |  |  | 5.9 nM | 10.6 | 
15 | CCCC[C@@H]1NC(=O)CCC(=O)NCCCC[C@@H](C(N)=O)NC(=O)[C@H](Cc2c[nH]c3ccccc23)NC(=O)[C@H](CCCN=C(N)N)NC(=O)[C@@H](Cc2ccc3ccccc3c2)NC1=O |  |  |  |  |  |  |  | 12 nM | 17 nM | 2000 nM |  | 300 nM | > 1000 nM |  |  |  | 5.01 nM |  |  | 2 nM
